≈ marks a conversion by molar mass, not a printed value. Calls of active or inactive are those of the source. The rule behind the calls is not given here.
Legend:
[1] = Plasma concentration in Swiss mouse at 10 mg/kg, po after 1 hr; type: ADME, organism-based; parameters: dose 10 mg/kg, route oral
Outline: (§1)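 Nonfasted male Swiss outbred mice (23.8–39.9 g), fed throughout. Dosed by oral gavage as solution or suspension in aqueous vehicle. Plasma assayed by LC-MS against blank-plasma standards after acetonitrile precipitation; LLOQ 0.001–0.015 μM.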

[2] = Kinetic solubility of the compound at pH 6.5 by nephelometric analysis; type: physicochemical; conditions: buffer, read-out: Kinetic_solubility
Trypanosoma cruzi [3] = assay: Antitrypanosomal activity against trypomastigotes of Trypanosoma cruzi Tulahuen expressing the beta- galactosidase gene infected rat L6 cells after 96 hrs; type: functional, organism-based; conditions: L6, 96 h
Outline: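 Tulahuén trypomastigotes expressing β-galactosidase, maintained by serial passage in L6 cells. L6 cells seeded and left 24 h at 37 °C, 5% CO2, then infected at MOI 3 for 48 h. Compound exposure 96 h, benznidazole control. CPRG with 0.3% Nonidet P-40 added, absorbance at 530 nm after 4−6 h. IC50 taken from % inhibition curve; mean of at least two assays.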

[4] = Apparent volume of distribution at steady state in Sprague-Dawley rat at 4.2 mg/kg, iv; type: ADME, organism-based; parameters: dose 4.2 mg/kg, route intravenous; conditions: in vivo, read-out: Vdss(app)
Outline: (§2)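 Overnight-fasted male Sprague–Dawley rats (272–320 g), n = 2 per route. IV dose given as a 10 min jugular infusion in aqueous solution; oral dose by gavage as aqueous suspension. Arterial blood taken via carotid cannula up to 24 h. Plasma measured by LC-MS after acetonitrile precipitation. Noncompartmental analysis. Blood clearance = plasma clearance divided by in vitro blood/plasma ratio. Bioavailability from mean dose-normalised AUC0–inf, oral versus IV.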

Trypanosoma cruzi [5] = assay: Antitrypanosomal activity against trypomastigotes of Trypanosoma cruzi Tulahuen infected in Swiss mouse model of chagas disease assessed as decrease in parasite level in blood at 100 mg/kg, po administered 8 days after post infection qd for 5 days; type: functional; parameters: scale not given: the % may be the effect or the level left
[6] = Therapeutic index, ratio of IC50 for rat L6 cells to IC50 for trypomastigotes of Trypanosoma cruzi Tulahuen; type: cell-based; conditions: read-out: Ratio IC50
[7] = Plasma concentration in Swiss mouse at 100 mg/kg, po after 1 hr; type: ADME, organism-based; parameters: dose 100 mg/kg, route oral
Outline: (§3)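 Nonfasted male Swiss Outbred mice weighing 23.8−39.9 g, with food and water freely available, dosed by oral gavage as an aqueous solution or suspension. Plasma proteins precipitated with acetonitrile and compound quantified by LC-MS against standards made in blank mouse plasma. Lower limit of quantitation 0.001−0.015 μM.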

[8] = Plasma concentration in Swiss mouse at 50 mg/kg, po after 8 hrs; type: ADME, organism-based; parameters: dose 50 mg/kg, route oral; outline: as §1
[9] = Plasma concentration in Swiss mouse at 50 mg/kg, po after 24 hrs; type: ADME, organism-based; parameters: dose 50 mg/kg, route oral; outline: as §1
Trypanosoma cruzi [10] = assay: Antitrypanosomal activity against trypomastigotes of Trypanosoma cruzi Tulahuen infected in Swiss mouse model of chagas disease assessed as decrease in parasite level in blood at 50 mg/kg, po administered 8 days after post infection qd for 5 days; type: functional; parameters: scale not given: the % may be the effect or the level left
Outline: (§4)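 Female outbred Swiss mice, about 8 weeks old, infected ip with Tulahuén parasites; five mice per group. Daily dosing starts day 8 post-infection. Oral doses given by gavage in HPMC vehicle (0.5% HPMC, 0.4% Tween 80, 0.5% benzyl alcohol); ip doses in PBS with 0.4% Tween 80 and 10% PEG400. Tail-prick blood taken days 8, 9, 12, 14, 16, 19 and 27 post-infection, red cells lysed, and live trypomastigotes counted by hemocytometer. % efficacy = (vehicle mean − treated mean)/vehicle mean × 100. Survival recorded as surviving/infected-and-treated.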

[11] = Plasma concentration in Swiss mouse at 20 mg/kg, po after 1 hr; type: ADME, organism-based; parameters: dose 20 mg/kg, route oral; outline: as §1
L6 = assay: Cytotoxicity against rat L6 cells after 72 hrs by Alamar Blue assay; type: cell-based; conditions: L6, 72 h
Outline: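 L6 rat skeletal myoblasts in RPMI 1640 with 10% FBS. Exposed to compound for 72 h, seven-point serial dilutions in triplicate. Alamar Blue read at 570 and 630 nm. IC50 is the mean of at least two assays; podophyllotoxin used as control.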

[12] = Plasma concentration in Swiss mouse at 50 mg/kg, po after 1 hr; type: ADME, organism-based; parameters: dose 50 mg/kg, route oral; outline: as §1
Trypanosoma cruzi [13] = assay: Antitrypanosomal activity against trypomastigotes of Trypanosoma cruzi Tulahuen infected in Swiss mouse model of chagas disease assessed as increase of host survival at 20 mg/kg, po administered 8 days after post infection qd for 5 days; type: functional, organism-based; parameters: dose 20 mg/kg
Trypanosoma cruzi [14] = assay: Antitrypanosomal activity against trypomastigotes of Trypanosoma cruzi Tulahuen infected in Swiss mouse model of chagas disease assessed as increase of host survival at 50 mg/kg, po administered 8 days after post infection qd for 5 days; type: functional, organism-based; parameters: dose 50 mg/kg
[15] = Plasma concentration in Swiss mouse at 20 mg/kg, po after 8 hrs; type: ADME, organism-based; parameters: dose 20 mg/kg, route oral; outline: as §1
[16] = Plasma concentration in Swiss mouse at 100 mg/kg, po after 8 hrs; type: ADME, organism-based; parameters: dose 100 mg/kg, route oral; outline: as §3
[17] = Plasma concentration in Swiss mouse at 10 mg/kg, po after 8 hrs; type: ADME, organism-based; parameters: dose 10 mg/kg, route oral; outline: as §1
Trypanosoma cruzi [18] = assay: Antitrypanosomal activity against trypomastigotes of Trypanosoma cruzi Tulahuen infected in Swiss mouse model of chagas disease assessed as decrease in parasite level in blood at 20 mg/kg, po administered 8 days after post infection qd for 5 days; parameters: scale not given: the % may be the effect or the level left
[19] = Oral bioavailability in Sprague-Dawley rat at 15.2 mg/kg; type: ADME, organism-based; conditions: in vivo; outline: as §2
CYP3A4/5 = CYP3A4/5 (Homo sapiens, UniProt P08684+P20815); assay: Inhibition of CYP3A4/5 in human liver microsomes; type: ADME, Microsome
[20] = Blood Clearance in Sprague-Dawley rat at 4.2 mg/kg, iv; type: ADME, organism-based; parameters: dose 4.2 mg/kg, route intravenous; conditions: whole blood; outline: as §2
[21] = Elimination half life in Sprague-Dawley rat at 4.2 mg/kg, iv; type: ADME, organism-based; parameters: dose 4.2 mg/kg, route intravenous; conditions: in vivo, read-out: beta t1/2 (converted); outline: as §2
Trypanosoma cruzi [22] = assay: Antitrypanosomal activity against trypomastigotes of Trypanosoma cruzi Tulahuen infected in Swiss mouse model of chagas disease assessed as increase in host survival at 100 mg/kg, po administered 8 day after post infection qd for 20 days; type: functional, organism-based; parameters: dose 100 mg/kg
Trypanosoma cruzi [23] = assay: Antitrypanosomal activity against trypomastigotes of Trypanosoma cruzi Tulahuen infected immunosuppressed Swiss mouse assessed as level of parasite in blood at 100 mg/kg, po administered 8 day after post infection qd for 20 days measured after 3 cycles of immunosuppression; type: functional, organism-based; parameters: dose 100 mg/kg
Trypanosoma cruzi [24] = assay: Antitrypanosomal activity against trypomastigotes of Trypanosoma cruzi Tulahuen infected in Swiss mouse model of chagas disease assessed as decrease in parasite level in blood at 100 mg/kg, po administered 8 day after post infection qd for 20 days; type: functional; parameters: scale not given: the % may be the effect or the level left
Trypanosoma cruzi [25] = assay: Antitrypanosomal activity against trypomastigotes of Trypanosoma cruzi Tulahuen infected immunosuppressed Swiss mouse assessed as level of parasite in blood at 20 mg/kg, po administered 8 day after post infection qd for 20 days measured after 3 cycles of immunosuppression; type: functional, organism-based; parameters: dose 20 mg/kg
[26] = Oral bioavailability in Sprague-Dawley rat at 17.6 mg/kg; type: ADME, organism-based; conditions: in vivo; outline: as §2
Trypanosoma cruzi [27] = assay: Antitrypanosomal activity against trypomastigotes of Trypanosoma cruzi Tulahuen infected in Swiss mouse model of chagas disease assessed as decrease in parasite level in blood at 20 mg/kg, po administered 8 day after post infection qd for 20 days; type: functional; parameters: scale not given: the % may be the effect or the level left; outline: as §4
Trypanosoma cruzi [28] = assay: Antitrypanosomal activity against trypomastigotes of Trypanosoma cruzi Tulahuen infected in Swiss mouse model of chagas disease assessed as decrease in parasite level in blood at 50 mg/kg, po administered 8 day after post infection qd for 10 days measured on day 21; type: functional, organism-based; parameters: dose 50 mg/kg
Trypanosoma cruzi [29] = assay: Antitrypanosomal activity against trypomastigotes of Trypanosoma cruzi Tulahuen infected in Swiss mouse model of chagas disease assessed as level of parasite in blood at 20 mg/kg, po qd for 20 days measured after 30 day; type: functional, organism-based; parameters: dose 20 mg/kg
Outline: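 Female Swiss mice infected ip with Tulahuén parasites; oral gavage dosing in HPMC vehicle, daily from day 8 post-infection. Dosing is followed by 10 days without compound. If blood is then parasite-free, mice receive cyclophosphamide ip 50 mg/kg/day, up to three cycles (4 days on, 3 rest). Parasitemia counted in tail-prick blood by hemocytometer.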

[30] = Elimination half life in Sprague-Dawley rat at 5.2 mg/kg, iv; type: ADME, organism-based; parameters: dose 5.2 mg/kg, route intravenous; conditions: in vivo, read-out: beta t1/2 (converted); outline: as §2
Trypanosoma cruzi [31] = assay: Antitrypanosomal activity against trypomastigotes of Trypanosoma cruzi Tulahuen infected immunosuppressed Swiss mouse assessed as level of parasite in blood at 50 mg/kg, po administered after 2 cycles of immunosuppression qd for 10 days; type: functional, organism-based; parameters: dose 50 mg/kg
Trypanosoma cruzi [32] = assay: Antitrypanosomal activity against trypomastigotes of Trypanosoma cruzi Tulahuen infected in Swiss mouse model of chagas disease assessed as decrease in parasite level in blood at 50 mg/kg, po administered 8 day after post infection qd for 10 days; type: functional, organism-based; parameters: dose 50 mg/kg
[33] = Blood Clearance in Sprague-Dawley rat at 5.2 mg/kg, iv; type: ADME, organism-based; parameters: dose 5.2 mg/kg, route intravenous; conditions: whole blood; outline: as §2
[34] = Apparent volume of distribution at steady state in Sprague-Dawley rat at 5.2 mg/kg, iv; type: ADME, organism-based; parameters: dose 5.2 mg/kg, route intravenous; conditions: in vivo, read-out: Vdss(app); outline: as §2

SMILES: NC(=O)c1cccc(C(O)(c2ccc(Cl)cc2)c2cccnc2)c1 (racemic)
- concentration at 1 h [1]: 6.8 µM
- solubility kinetic [2]: 50 µg/mL (≈ 148 µM)
- IC50 (Trypanosoma cruzi [3]): 0.03 µM
- Vd [4]: 3.6 L/kg
- Activity (Trypanosoma cruzi [5]): >95%
- selectivity ratio [6]: > 500
- concentration at 1 h [7]: 19.5 µM
- concentration at 8 h [8]: 15.9 µM
- concentration at 24 h [9]: 0.06 µM
- Activity (Trypanosoma cruzi [10]): 65%
- concentration at 1 h [11]: 10.3 µM
- IC50 (L6): > 100 µM
- concentration at 1 h [12]: 13.7 µM
- Activity (Trypanosoma cruzi [13]): Active
- Activity (Trypanosoma cruzi [14]): Active
- concentration at 8 h [15]: 1.9 µM
- concentration at 8 h [16]: 6.5 µM
- concentration at 8 h [17]: 0.4 µM
- Activity (Trypanosoma cruzi [18]): 0%
- bioavailability [19]: 95%
- IC50 (CYP3A4/5): 2.6 µM
- clearance [20]: 18.9 mL/min/kg
- half-life [21]: 6.1 h

SMILES: O=C(Cn1ccnc1[N+](=O)[O-])NCc1ccccc1 [BENZNIDAZOLE]
- Activity (Trypanosoma cruzi [22]): Active
- Activity (Trypanosoma cruzi [23]): Active
- Activity (Trypanosoma cruzi [24]): >99%
- Activity (Trypanosoma cruzi [25]): Active

SMILES: N#Cc1ccc(C(O)(c2ccc(C(F)(F)F)cc2)c2cccnc2)cc1 (racemic)
- solubility kinetic [2]: 6.3 µg/mL (≈ 17.8 µM)
- IC50 (Trypanosoma cruzi [3]): 0.012 µM
- Activity (Trypanosoma cruzi [23]): Active
- bioavailability [26]: 68.1%
- Activity (Trypanosoma cruzi [25]): Active
- Activity (Trypanosoma cruzi [27]): >99%
- Activity (Trypanosoma cruzi [28]): Active
- Activity (Trypanosoma cruzi [29]): Active
- half-life [30]: 5.1 h
- Activity (Trypanosoma cruzi [31]): inactive
- Activity (Trypanosoma cruzi [32]): Active
- clearance [33]: 24.4 mL/min/kg
- Vd [34]: 5.7 L/kg
- IC50 (CYP3A4/5): 7.6 µM

— ChEMBL document CHEMBL2057177, “Analogues of fenarimol are potent inhibitors of Trypanosoma cruzi and are efficacious in a murine model of Chagas disease” (J Med Chem, 2012)
